In ChEMBL document CHEMBL4477166, “18β-Glycyrrhetinic Acid Derivatives Possessing a Trihydroxylated A Ring Are Potent Gram-Positive Antibacterial Agents” (2016):
Values after ≈ are worked out from the molar mass of the structure shown. Active and inactive are the calls of the source. The rule behind the calls is not given here.

Tests used:
Bacillus subtilis [1] = experiment: Antibacterial activity against Bacillus subtilis ATCC 6051 by microdilution assay; format: functional
Procedure, shortened: (§1)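 Turbidimetric broth microdilution. Log-phase cells were washed and resuspended in broth (LB at 37 °C for B. subtilis and S. aureus; oat bran broth at 28 °C for S. scabies) and seeded at 1 × 10⁵ CFU/mL. Twofold serial dilutions were made with DMSO ≤1% (v/v). A620 was read, then plates were incubated with vigorous shaking. MIC was the lowest concentration with no apparent growth versus vehicle-only medium without cells. Run in triplicate.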

Bacillus subtilis [2] = experiment: Antibacterial activity against Bacillus subtilis ATCC 6051 by time-kill analysis; format: functional, organism-based
Procedure, shortened: (§2)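 Time-kill in LB at 37 °C. B. subtilis or S. aureus suspensions were set at 5 × 10⁵ CFU/mL and exposed to 0.5×, 1×, 2× and 4× MIC alongside negative and positive controls. Samples of 1 mL were taken at 0, 2, 4, 6, 8, 12 and 24 h, serially diluted and plated for viable counts, and survival was calculated. Three repeats.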

Staphylococcus aureus [3] = experiment: Antibacterial activity against Staphylococcus aureus ATCC 25923 by microdilution assay; format: functional; procedure, shortened: as §1
Streptomyces scabiei [4] = experiment: Antibacterial activity against Streptomyces scabiei CGMCC4.7610246 by microdilution assay; format: functional; procedure, shortened: as §1
Staphylococcus aureus [5] = experiment: Antibacterial activity against Staphylococcus aureus ATCC 25923 at 0.5 times MIC by time-kill analysis; format: functional, organism-based; procedure, shortened: as §2
Streptomyces scabiei [6] = experiment: Reduction in murX expression in Streptomyces scabiei CGMCC4.7610246 at 0.5 times MIC by qRT-PCR analysis relative to control; format: functional, organism-based
Procedure, shortened: (§3)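 Bacteria were grown in broth with compound at 0.5 × MIC or vehicle to exponential phase (OD620 = 0.4) and then pelleted. Total RNA was reverse-transcribed, and SYBR-based real-time PCR was run against housekeeping genes. Relative expression versus control was calculated by 2^−ΔΔCT. Mean ± SEM, n = 3, significance at p < 0.05.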

Bacillus subtilis [7] = experiment: Antibacterial activity against Bacillus subtilis ATCC 6051 at 0.5 times MIC by time-kill analysis; format: functional, organism-based; procedure, shortened: as §2
Staphylococcus aureus [8] = experiment: Antibacterial activity against methicillin-resistant Staphylococcus aureus by microdilution assay; format: functional
Procedure, shortened: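 Log-phase cells seeded at 1 × 10⁵ CFU/mL. Twofold serial dilutions made in broth with DMSO cosolvent, at most 1% v/v. Turbidity read at 620 nm before and after incubation with vigorous shaking. MIC is the lowest concentration with no apparent growth versus the medium-plus-vehicle control. Run in triplicate.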

Streptomyces scabiei [9] = experiment: Antibacterial activity against Streptomyces scabiei CGMCC4.7610246 at 0.5 times MIC by time-kill analysis; format: functional, organism-based
Procedure, shortened: (§4)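 Killing kinetics for S. scabies in oat bran broth at 28 °C, starting at 5 × 10⁵ CFU/mL. Exposure was 0.5×, 1×, 2× or 4× MIC, with negative and positive controls. Samples of 1 mL were withdrawn at 0, 4, 8, 16, 24 and 36 h, serially diluted and plated, and survival was calculated from colony counts. Performed in triplicate.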

Streptomyces scabiei [10] = experiment: Reduction in p450 expression in Streptomyces scabiei CGMCC4.7610246 at 0.5 times MIC by qRT-PCR analysis relative to control; format: functional, organism-based; procedure, shortened: as §3
Pseudomonas aeruginosa [11] = experiment: Antibacterial activity against Pseudomonas aeruginosa at 100 uM measured after 5 to 6 hrs by microdilution assay; format: functional, organism-based
Streptomyces scabiei [12] = experiment: Antibacterial activity against Streptomyces scabiei CGMCC4.7610246 by time-kill analysis; format: functional, organism-based; procedure, shortened: as §4
Staphylococcus aureus [13] = experiment: Antibacterial activity against Staphylococcus aureus ATCC 25923 by time-kill analysis; format: functional, organism-based; procedure, shortened: as §2
Escherichia coli [14] = experiment: Antibacterial activity against Escherichia coli at 100 uM measured after 5 to 6 hrs by microdilution assay; format: functional, organism-based
Pseudomonas aeruginosa [15] = experiment: Antibacterial activity against multi-drug resistant Pseudomonas aeruginosa at 100 uM measured after 5 to 6 hrs by microdilution assay; format: functional, organism-based
Procedure, shortened: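 Log-phase cells seeded at 1 × 10⁵ CFU/mL. Single-dose screen at 100 μM, with DMSO cosolvent at most 1% v/v. Growth measured turbidimetrically at 620 nm, before and after incubation with vigorous shaking.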

Staphylococcus aureus [16] = experiment: Inhibition of hla expression in methicillin-resistant Staphylococcus aureus at 0.5 times MIC by qRT-PCR analysis relative to control; format: functional, organism-based
Procedure, shortened: (§5)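 MRSA grown in broth containing either 0.5 × MIC of test compound or vehicle alone. Cells harvested at exponential phase (OD₆₂₀ = 0.4). Total RNA reverse-transcribed, then SYBR-based real-time PCR run. Relative expression computed by the 2^−ΔΔCT method against the vehicle control or the parent-acid-treated group. Mean ± SEM, n = 3; significance set at p < 0.05.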

Bacillus subtilis [17] = experiment: Upregulation of yqhB expression in Bacillus subtilis ATCC 6051 at 0.5 times MIC by qRT-PCR analysis relative to control; format: functional, organism-based; procedure, shortened: as §3
Staphylococcus aureus [18] = experiment: Increase in fmhB expression in Staphylococcus aureus ATCC 25923 at 0.5 times MIC by qRT-PCR analysis relative to 18-beta-glycyrrhetinic acid; format: functional, organism-based; procedure, shortened: as §3
Staphylococcus aureus [19] = experiment: Increase in fmhB expression in methicillin-resistant Staphylococcus aureus at 0.5 times MIC by qRT-PCR analysis relative to control; format: functional, organism-based; procedure, shortened: as §5
Bacillus subtilis [20] = experiment: Upregulation of yhdT expression in Bacillus subtilis ATCC 6051 at 0.5 times MIC by qRT-PCR analysis relative to control; format: functional, organism-based; procedure, shortened: as §3
Staphylococcus aureus [21] = experiment: Inhibition of lytM expression in methicillin-resistant Staphylococcus aureus at 0.5 times MIC by qRT-PCR analysis; format: functional, organism-based; procedure, shortened: as §5
Staphylococcus aureus [22] = experiment: Down regulation of mecA gene in methicillin-resistant Staphylococcus aureus at 0.5 times MIC by qRT-PCR analysis relative to control; format: functional, organism-based; procedure, shortened: as §5
Bacillus subtilis [23] = experiment: Upregulation of ykuD expression in Bacillus subtilis ATCC 6051 at 0.5 times MIC by qRT-PCR analysis; format: functional, organism-based; procedure, shortened: as §3
Staphylococcus aureus [24] = experiment: Upregulation of seaR expression in Staphylococcus aureus ATCC 25923 at 0.5 times MIC by qRT-PCR analysis relative to control; format: functional, organism-based; procedure, shortened: as §3
Staphylococcus aureus [25] = experiment: Upregulation of hla expression in Staphylococcus aureus ATCC 25923 at 0.5 times MIC by qRT-PCR analysis relative to control; format: functional, organism-based; procedure, shortened: as §3
Staphylococcus aureus [26] = experiment: Inhibition of seaR expression in methicillin-resistant Staphylococcus aureus at 0.5 times MIC by qRT-PCR analysis relative to control; format: functional, organism-based; procedure, shortened: as §5
Staphylococcus aureus [27] = experiment: Down regulation of mecA gene in methicillin-resistant Staphylococcus aureus at 0.5 times MIC by qRT-PCR analysis relative to 18-beta-glycyrrhetinic acid; format: functional, organism-based; procedure, shortened: as §5
Staphylococcus aureus [28] = experiment: Increase in fmhB expression in Staphylococcus aureus at 0.5 times MIC by qRT-PCR analysis relative to 18-beta-glycyrrhetinic acid; format: functional, organism-based; procedure, shortened: as §3
Staphylococcus aureus [29] = experiment: Reduction in narG expression in Staphylococcus aureus ATCC 25923 at 0.5 times MIC by qRT-PCR analysis relative to control; format: functional, organism-based; procedure, shortened: as §3
Staphylococcus aureus [30] = experiment: Reduction in narG expression in methicillin-resistant Staphylococcus aureus at 0.5 times MIC by qRT-PCR analysis relative to control; format: functional, organism-based; procedure, shortened: as §5
Staphylococcus aureus [31] = experiment: Increase in fmhB expression in Staphylococcus aureus ATCC 25923 at 0.5 times MIC by qRT-PCR analysis relative to control; format: functional, organism-based; procedure, shortened: as §3
Staphylococcus aureus [32] = experiment: Effect on lytM expression in Staphylococcus aureus ATCC 25923 at 0.5 times MIC by qRT-PCR analysis; format: functional, organism-based; procedure, shortened: as §3
Bacillus subtilis [33] = experiment: Upregulation of lytF expression in Bacillus subtilis ATCC 6051 at 0.5 times MIC by qRT-PCR analysis; format: functional, organism-based; procedure, shortened: as §3
Bacillus subtilis [34] = experiment: Reduction in mmD expression in Bacillus subtilis ATCC 6051 at 0.5 times MIC by qRT-PCR analysis relative to control; format: functional, organism-based; procedure, shortened: as §3
Escherichia coli [35] = experiment: Antibacterial activity against Escherichia coli measured after 5 to 6 hrs by microdilution titre technique; format: functional
Bacillus thuringiensis = experiment: Antibacterial activity against Bacillus thuringiensis measured after 5 to 6 hrs by microdilution titre technique; format: functional

| Structure (SMILES) | MIC (Bacillus subtilis [1]) | Activity (Bacillus subtilis [2]) | MIC (Staphylococcus aureus [3]) | MIC (Streptomyces scabiei [4]) | Activity (Staphylococcus aureus [5]) | Activity (Bacillus subtilis [7]) | MIC (Staphylococcus aureus [8]) | Activity (Streptomyces scabiei [9]) | Activity (Streptomyces scabiei [10]) | Activity (Pseudomonas aeruginosa [11]) | Activity (Streptomyces scabiei [12]) | Activity (Staphylococcus aureus [13]) | Activity (Escherichia coli [14]) | Activity (Pseudomonas aeruginosa [15]) | inhibition (Staphylococcus aureus [16]) | Activity (Bacillus subtilis [17]) | Activity (Bacillus subtilis [20]) | Activity (Staphylococcus aureus [24]) | Activity (Staphylococcus aureus [25]) | inhibition (Staphylococcus aureus [26]) | further results |
| --- | --- | --- | --- | --- | --- | --- | --- | --- | --- | --- | --- | --- | --- | --- | --- | --- | --- | --- | --- | --- | --- |
| COC(=O)[C@@]1(C)CC[C@]2(C)CC[C@]3(C)C(=CC[C@@H]4[C@@]5(C)[C@@H](O)[C@H](O)[C@H](O)C(C)(C)[C@@H]5CC[C@]43C)[C@@H]2C1 | 4 µg/mL (≈ 7.96 µM) | Dose-dependent effect | 2 µg/mL (≈ 3.98 µM) | 1 µg/mL (≈ 1.99 µM) | inactive | inactive | > 32 µg/mL | inactive | Active | inactive | Dose-dependent effect | Dose-dependent effect | inactive | inactive | – | – | – | – | – | – | Activity (Streptomyces scabiei [6]): Active |
| CCOC(=O)[C@@]1(C)CC[C@]2(C)CC[C@]3(C)C(=CC[C@@H]4[C@@]5(C)[C@@H](O)[C@H](O)[C@H](O)C(C)(C)[C@@H]5CC[C@]43C)[C@@H]2C1 | 2 µg/mL (≈ 3.87 µM) | Dose-dependent effect | 1 µg/mL (≈ 1.94 µM) | 4.1 µg/mL (≈ 7.93 µM) | inactive | inactive | 1 µg/mL (≈ 1.94 µM) | inactive | – | inactive | Dose-dependent effect | Dose-dependent effect | inactive | inactive | Active | Active | Active | Active | Active | Active | Activity (Staphylococcus aureus [18]): Active; Activity (Staphylococcus aureus [19]): Active; inhibition (Staphylococcus aureus [21]): Active; Activity (Staphylococcus aureus [22]): Active; Activity (Bacillus subtilis [23]): Active; Activity (Staphylococcus aureus [27]): Active; Activity (Staphylococcus aureus [28]): Active; Activity (Staphylococcus aureus [29]): Active; Activity (Staphylococcus aureus [30]): Active; Activity (Staphylococcus aureus [31]): Active; Activity (Staphylococcus aureus [32]): inactive; Activity (Bacillus subtilis [33]): Active; Activity (Bacillus subtilis [34]): Active |
| CC1(C)[C@@H](O)CC[C@]2(C)[C@H]3C(=O)C=C4[C@@H]5C[C@@](C)(C(=O)O)CC[C@]5(C)CC[C@@]4(C)[C@]3(C)CC[C@@H]12 [ENOXOLONE] | > 50 µg/mL | – | > 50 µg/mL | > 50 µg/mL | – | – | > 50 µg/mL | – | Active | inactive | – | – | inactive | inactive | Active | Active | Active | Active | Active | Active | Activity (Staphylococcus aureus [29]): inactive; Activity (Staphylococcus aureus [30]): inactive; Activity (Staphylococcus aureus [32]): inactive; Activity (Bacillus subtilis [34]): inactive |
| CC1(C)CC[C@]2(C(=O)O)CC[C@]3(C)C(=CC[C@@H]4[C@@]5(C)CC[C@H](O)C(C)(C)[C@@H]5CC[C@]43C)[C@@H]2C1 [OLEANOLIC_ACID] | – | – | – | – | – | – | – | – | – | – | – | – | – | – | – | – | – | – | – | – | MIC (Escherichia coli [35]): 7.8 µg/mL (≈ 17.1 µM); MIC (Bacillus thuringiensis): 1.9 µg/mL (≈ 4.16 µM) |
